Measurements reported in ChEMBL document CHEMBL3098054, “The synthesis of novel taxoids for oral administration” (Bioorg Med Chem, 2014).

How the values were obtained:
[1] = system: HeLa; assay: Cytotoxicity against human HeLa cells at 1 uM after 72 hrs by MTT assay; assay type: functional; settings: read-out: GI
How it was run: (§1)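 Cells plated at 2000–5000/well, attached overnight at 37 °C. DMSO stocks (100 mM) serially diluted in medium to a final 1 µM, tested in duplicate wells. Exposure 72 h at 37 °C, 5% CO₂. MTT (5 mg/mL, 10 µL) added for 4 h. Lysis in 10% SDS / 5% isopropanol / 0.012 N HCl, then OD read at 580–680 nm.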

[2] = system: A2780; assay: Cytotoxicity against human A2780 cells at 1 uM after 72 hrs by MTT assay; assay type: functional; settings: A2780, 72 h, read-out: GI; how it was run: as §1
[3] = system: Caco-2; assay: (§2) Apparent permeability from apical to basolateral side in human Caco2 cells at 10 uM after 90 mins by LC-MS/MS analysis; assay type: ADME, cell-based; settings: caco-2, 1.5 h, 10 µM
[4] = system: NCI-H460; assay: Cytotoxicity against human NCI-H460 cells at 1 uM after 72 hrs by MTT assay; assay type: functional; settings: NCI-H460, 72 h, read-out: GI; how it was run: as §1
[5] = system: HT-29; assay: Cytotoxicity against human HT-29 cells at 1 uM after 72 hrs by MTT assay; assay type: functional; settings: HT-29, 72 h, read-out: GI; how it was run: as §1
[6] = system: MDR1; assay: Apparent permeability from apical to basolateral side in MDCK cells expressing MDR1 at 5 uM after 90 mins; assay type: ADME, cell-based, Canis lupus familiaris; settings: dog
How it was run: (§3)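 MDCK-MDR1 monolayers grown on polycarbonate filter Transwells, confluent 5 days after seeding, TEER >1000 Ω·cm² before use. MDCK-WT cells plated at 5.0 × 10⁴ cells/well and used after 6 days at TEER >200 Ω·cm². Transport run at 37 °C in HBSS pH 7.4 for 90 min, in both directions. Lucifer yellow permeability and TEER change served as monolayer integrity checks. Efflux ratio = Papp(B–A)/Papp(A–B).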

[7] = system: DU-145; assay: Cytotoxicity against human DU145 cells at 1 uM after 72 hrs by MTT assay; assay type: functional; settings: DU-145, 72 h, read-out: GI; how it was run: as §1
[8] = target: ATP-dependent translocase ABCB1 (Homo sapiens, UniProt P08183); assay: Inhibition of MDR1 (unknown origin) expressed in MDCK cells at 10 uM after 90 mins; assay type: ADME, cell-based; settings: 1.5 h
Chain of ATP-dependent translocase ABCB1 (P08183 whole entry): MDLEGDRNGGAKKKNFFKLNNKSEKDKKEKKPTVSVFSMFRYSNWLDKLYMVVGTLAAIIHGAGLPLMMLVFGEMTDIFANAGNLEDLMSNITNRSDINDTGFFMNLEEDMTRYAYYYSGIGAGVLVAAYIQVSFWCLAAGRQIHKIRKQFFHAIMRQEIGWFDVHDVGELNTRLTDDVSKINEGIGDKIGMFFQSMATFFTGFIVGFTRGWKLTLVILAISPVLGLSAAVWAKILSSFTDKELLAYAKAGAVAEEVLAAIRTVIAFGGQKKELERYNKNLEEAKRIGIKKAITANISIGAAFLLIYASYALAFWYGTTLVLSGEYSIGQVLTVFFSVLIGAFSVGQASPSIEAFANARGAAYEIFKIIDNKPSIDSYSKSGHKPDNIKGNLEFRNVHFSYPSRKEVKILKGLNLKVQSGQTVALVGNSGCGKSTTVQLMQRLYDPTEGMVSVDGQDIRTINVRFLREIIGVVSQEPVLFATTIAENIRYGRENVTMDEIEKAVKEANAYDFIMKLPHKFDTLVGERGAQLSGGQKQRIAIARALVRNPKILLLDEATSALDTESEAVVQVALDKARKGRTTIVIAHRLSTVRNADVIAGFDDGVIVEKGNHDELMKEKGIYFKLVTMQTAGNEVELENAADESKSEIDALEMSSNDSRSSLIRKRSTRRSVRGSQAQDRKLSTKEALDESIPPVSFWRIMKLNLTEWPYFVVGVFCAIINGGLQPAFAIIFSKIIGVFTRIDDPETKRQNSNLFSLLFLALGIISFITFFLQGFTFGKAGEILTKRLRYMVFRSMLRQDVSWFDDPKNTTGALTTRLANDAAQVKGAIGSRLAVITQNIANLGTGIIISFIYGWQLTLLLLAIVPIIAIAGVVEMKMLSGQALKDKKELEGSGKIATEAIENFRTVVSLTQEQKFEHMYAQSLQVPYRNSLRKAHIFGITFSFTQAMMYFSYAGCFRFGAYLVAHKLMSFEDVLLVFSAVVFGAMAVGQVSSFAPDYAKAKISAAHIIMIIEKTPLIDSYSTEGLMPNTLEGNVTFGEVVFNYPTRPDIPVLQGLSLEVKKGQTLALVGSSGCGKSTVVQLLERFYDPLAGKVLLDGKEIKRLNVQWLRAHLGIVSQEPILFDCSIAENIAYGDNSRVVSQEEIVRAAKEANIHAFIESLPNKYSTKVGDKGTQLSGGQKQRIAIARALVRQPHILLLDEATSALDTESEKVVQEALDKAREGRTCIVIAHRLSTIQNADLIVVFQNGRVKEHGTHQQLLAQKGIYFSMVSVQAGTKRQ
How it was run: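 P-gp inhibition measured as digoxin bidirectional transport across MDCK-MDR1 monolayers at 37 °C in HBSS pH 7.4, with test compound present at 10 µM. Read-out is the change in digoxin efflux ratio, Papp(B–A)/Papp(A–B).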

[9] = Efflux ratio of apparent permeability from basolateral to apical side over apical to basolateral side in wild-type MDCK cells at 5 uM after 90 mins; assay type: ADME, cell-based, Canis lupus familiaris; settings: dog; how it was run: as §3
[10] = system: HL-60; assay: Cytotoxicity against human HL60 cells at 1 uM after 72 hrs by MTT assay; assay type: functional; settings: HL-60, 72 h, read-out: GI; how it was run: as §1
[11] = system: A-375; assay: Cytotoxicity against human A375 cells at 1 uM after 72 hrs by MTT assay; assay type: functional; settings: A-375, 72 h, read-out: GI
How it was run: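 Cells plated at 2000–5000/well, attached overnight at 37 °C. DMSO stocks (100 mM) serially diluted in medium to a final 1 µM, tested in duplicate wells. MTT (5 mg/mL, 10 µL) added for 4 h. Lysis in 10% SDS / 5% isopropanol / 0.012 N HCl, then OD read at 580–680 nm.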

[12] = system: MCF7; assay: Cytotoxicity against human MCF7 cells after 72 hrs by MTT assay; assay type: functional, cell-based; settings: MCF7, 72 h
How it was run: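 MCF-7 cells exposed to compound for 72 h and read by MTT. At least six replicate wells per assay, run on three separate occasions. IC₅₀ given as mean with standard deviation.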

[13] = system: MDR1; assay: Efflux ratio of apparent permeability from basolateral to apical side over apical to basolateral side in MDCK cells expressing MDR1 at 5 uM after 90 mins; assay type: ADME, cell-based, Canis lupus familiaris; settings: dog; how it was run: as §3
[14] = system: MCF7; assay: Cytotoxicity against human MCF7 cells at 1 uM after 72 hrs by MTT assay; assay type: functional; settings: MCF7, 72 h, read-out: GI; how it was run: as §1
[15] = system: MDR1; assay: Apparent permeability from basolateral to apical side in MDCK cells expressing MDR1 at 5 uM after 90 mins; assay type: ADME, cell-based, Canis lupus familiaris; settings: dog; how it was run: as §3
[16] = system: Caco-2; assay: (§4) Apparent permeability from basolateral to apical side in human Caco2 cells at 10 uM after 90 mins by LC-MS/MS analysis; assay type: ADME, cell-based; settings: caco-2, 1.5 h, 10 µM
[17] = system: Caco-2; assay: (§5) Efflux ratio of apparent permeability from basolateral to apical side over apical to basolateral side in human Caco2 cells at 10 uM after 90 mins by LC-MS/MS analysis; assay type: ADME, cell-based; settings: caco-2, 1.5 h, 10 µM
How it was run: (§6)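 Caco-2 cells cultured 21 days on 24-well inserts, TEER >250 Ω·cm². Monolayers pre-incubated in HBSS pH 7.4 at 37 °C. Compound added to the donor side at 10 µM, 37 °C, 5% CO₂, 90 min, in the A-to-B and B-to-A directions. Donor and receiver levels measured by LC-MS/MS. Papp calculated from receiver amount, membrane area 0.7 cm², time and initial donor concentration. Efflux ratio = B–A/A–B.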

[18] = Apparent permeability from basolateral to apical side in wild-type MDCK cells at 5 uM after 90 mins; assay type: ADME, cell-based, Canis lupus familiaris; settings: dog; how it was run: as §3
[19] = Apparent permeability from apical to basolateral side in wild-type MDCK cells at 5 uM after 90 mins; assay type: ADME, cell-based, Canis lupus familiaris; settings: dog; how it was run: as §3
[20] = as §2; assay type: ADME, cell-based, Caco-2; settings: Caco-2
[21] = as §4; assay type: ADME, cell-based, Caco-2; settings: Caco-2
[22] = as §5; assay type: ADME, cell-based, Caco-2; settings: Caco-2; how it was run: as §6

Row | SMILES | inhibition of growth at 1 µM [1] | Papp [3] | Papp A→B at 1.5 h, 5 µM [6] | inhibition (INH) [8] | efflux ratio at 1.5 h, 5 µM [9] | IC50 [12] | efflux ratio at 1.5 h, 5 µM [13] | Papp B→A at 1.5 h, 5 µM [15] | Papp [16] | Ratio [17] | Papp B→A at 1.5 h, 5 µM [18] | Papp A→B at 1.5 h, 5 µM [19] | Papp A→B at 1.5 h, 10 µM [20] | Papp B→A at 1.5 h, 10 µM [21] | efflux ratio at 1.5 h, 10 µM [22] | other results
1 | CO[C@H]1C(=O)[C@]2(C)[C@@H](OC(=O)N(C)C)C[C@H]3OC[C@@]3(OC(C)=O)[C@H]2[C@H](OC(=O)c2ccccc2)[C@]2(O)C[C@H](OC(=O)[C@H](O)[C@@H](NC(=O)OC(C)(C)C)c3ccccc3)C(C)=C1C2(C)C | 103% | 10.6 ×10⁻⁶ cm/s | 0.52 ×10⁻⁶ cm/s | Active | 2.28 | 9.63 nM | 10.1 | 5.26 ×10⁻⁶ cm/s | 26 ×10⁻⁶ cm/s | 1.73 | 3.17 ×10⁻⁶ cm/s | 1.39 ×10⁻⁶ cm/s |  |  |  | inhibition of growth at 1 µM [2]: 95.8%; inhibition of growth at 1 µM [4]: 86.6%; inhibition of growth at 1 µM [5]: 89.8%; inhibition of growth at 1 µM [7]: 87.5%; inhibition of growth at 1 µM [10]: 97.8%; inhibition of growth at 1 µM [11]: 90.4%; inhibition of growth at 1 µM [14]: 102%
2 | CO[C@H]1C(=O)[C@]2(C)[C@@H](OC(=O)N(C)C)C[C@H]3OC[C@@]3(OC(C)=O)[C@H]2[C@H](OC(=O)c2ccccc2)[C@]2(O)C[C@H](OC(=O)[C@H](O)[C@H](CC(C)C)NC(=O)OC(C)(C)C)C(C)=C1C2(C)C | 102% | 10.7 ×10⁻⁶ cm/s |  |  |  | 13.3 nM |  |  | 30.9 ×10⁻⁶ cm/s | 1.59 |  |  |  |  |  | 
3 | CO[C@H]1C[C@H]2OC[C@@]2(OC(C)=O)[C@H]2[C@H](OC(=O)c3ccccc3)[C@]34OC(=O)O[C@H]3[C@H](OC(=O)[C@H](O)[C@@H](NC(=O)OC(C)(C)C)c3ccccc3)C(C)=C([C@@H](OC(=O)N(C)C)C(=O)[C@]12C)C4(C)C |  |  | 0.63 ×10⁻⁶ cm/s | Active | 2.13 | 7.93 nM | 10.1 | 6.38 ×10⁻⁶ cm/s |  |  | 2.99 ×10⁻⁶ cm/s | 1.4 ×10⁻⁶ cm/s | 16.4 ×10⁻⁶ cm/s | 33.5 ×10⁻⁶ cm/s | 2.04 | 
4 | C[C@H]1O[C@@H](O[C@H]2[C@@H](O)C[C@H](O[C@H]3[C@@H](O)C[C@H](O[C@H]4CC[C@@]5(C)[C@H](CC[C@@H]6[C@@H]5C[C@@H](O)[C@]5(C)[C@@H](C7=CC(=O)OC7)CC[C@]65O)C4)O[C@@H]3C)O[C@@H]2C)C[C@H](O)[C@@H]1O [DIGOXIN] |  |  | 0.19 ×10⁻⁶ cm/s |  | 22.7 |  | 65.5 | 12.4 ×10⁻⁶ cm/s |  |  | 8.06 ×10⁻⁶ cm/s | 0.35 ×10⁻⁶ cm/s |  |  |  | 
5 | CC(=O)O[C@H]1C(=O)[C@@]2(C)[C@H]([C@H](OC(=O)c3ccccc3)[C@]3(O)C[C@H](OC(=O)[C@H](O)[C@@H](NC(=O)c4ccccc4)c4ccccc4)C(C)=C1C3(C)C)[C@]1(OC(C)=O)CO[C@@H]1C[C@@H]2O [PACLITAXEL] |  |  | 0.13 ×10⁻⁶ cm/s | Not Active | 344 | 7.05 nM | 334 | 44.1 ×10⁻⁶ cm/s |  |  | 29.8 ×10⁻⁶ cm/s | 0.09 ×10⁻⁶ cm/s | 0.97 ×10⁻⁶ cm/s | 33.4 ×10⁻⁶ cm/s | 34.4 | 
